One may read the pIC50 as the negative decadic logarithm of the IC50, by convention in mol/L.

pIC50: −log10 of the molar value. Calls of active or inactive are those of the source. The calls are words filed in the database; no cut-off is given here.

This is an account of results in ChEMBL document CHEMBL4382215, “Synthesis of new ent-labdane diterpene derivatives from andrographolide and evaluation of their anti-inflammatory activities” (Eur J Med Chem, 2019).

The subject of data set [1] is RAW264.7. Kind of data set: Antiinflammatory activity in mouse RAW264.7 cells assessed as inhibition of LPS-induced nitric oxide production preincubated for 3 hrs followed by LPS addition and measured after 24 hrs by griess assay. In kind it is functional, cell-based. The procedure, abridged:
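RAW264.7 cells in 96-well plates were exposed to compounds over 0–100 µM for 3 h, then to LPS 1 µg/mL for 24 h. Controls were DMSO without LPS (vehicle) and DMSO with LPS (model). Nitrite in the medium was read with Griess reagent at 540 nm. Percent inhibition was calculated and IC50 derived; hydrocortisone was the positive control.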
(The Griess reaction detects nitrite, a stable product of nitric oxide.)

Data set [2] has as its system RAW264.7. The data set can be described thus: Cytotoxicity against mouse RAW264.7 cells assessed as effect on cell viability at 3.125 to 100 uM after 24 hrs by CCK8 assay. Conditions: raw264.7, 24 h. In kind it is cell-based. The procedure, abridged: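 Cells were grown in DMEM with 10% FBS and penicillin/streptomycin at 37 °C, 5% CO2. For the assay they were seeded at 5×10^4 cells/well and exposed in serum-free medium to a range of compound concentrations for 24 h, with DMSO as vehicle. Viability was read by CCK-8, in triplicate.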
A general note: Tetrazolium assays rely on reduction of a dye to a coloured formazan, in cell work by metabolically active cells.

Data set [3] relates to RAW264.7. Kind of data set: Antiinflammatory activity in mouse RAW264.7 cells assessed as inhibition of LPS-induced IL1beta production preincubated for 3 hrs followed by LPS addition and measured after 24 hrs by ELISA. The data set is classed as functional, cell-based. Put shortly: (§1)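 Cells in 96-well plates were pretreated with DMSO or compound at 5, 10 and 20 µM for 3 h, then stimulated with LPS 1 µg/mL for 24 h. IL-1β and IL-6 in the medium were quantified by commercial ELISA, with OD read at […]. Results are mean ± SD of at least three independent experiments.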
On the technique in general: ELISA stands for enzyme-linked immunosorbent assay.

Data set [4] deals with RAW264.7. The data set can be described thus: Antiinflammatory activity in mouse RAW264.7 cells assessed as inhibition of LPS-induced IL6 production preincubated for 3 hrs followed by LPS addition and measured after 24 hrs by ELISA. In kind it is functional, cell-based. Put shortly: as §1
Data set [5] deals with RAW264.7. Kind of data set: Antiinflammatory activity in mouse RAW264.7 cells assessed as inhibition of LPS-induced iNOS expression at 5 to 20 uM preincubated for 3 hrs followed by LPS addition and measured after 24 hrs by Western blot analysis. The data set is classed as functional. The procedure, abridged:
(§2)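 RAW264.7 cells in 6-well plates were pretreated as for ELISA, then given LPS 1 µg/mL for 24 h and lysed with protease inhibitors. 30 µg total protein was run on 10% SDS-PAGE and blotted to nitrocellulose, blocked in 5% skim milk, and probed overnight at 4 °C. Primary antibodies were iNOS 1:200; COX-2, NF-κB, IκBα and p-IκBα 1:2000; β-actin 1:2000 as reference. Detection used HRP secondary and ECL; data from ≥3 independent experiments.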

Data set [6] has as its system RAW264.7. The data set can be described thus: Antiinflammatory activity in mouse RAW264.7 cells assessed as inhibition of LPS-induced COX2 expression at 5 to 20 uM preincubated for 3 hrs followed by LPS addition and measured after 24 hrs by Western blot analysis. In kind it is functional, cell-based. The procedure, abridged: as §2
For data set [7], the target named is T1, NF-kappa-B inhibitor alpha (Mus musculus) (UniProt Q9Z1E3).
T1 sequence (whole entry): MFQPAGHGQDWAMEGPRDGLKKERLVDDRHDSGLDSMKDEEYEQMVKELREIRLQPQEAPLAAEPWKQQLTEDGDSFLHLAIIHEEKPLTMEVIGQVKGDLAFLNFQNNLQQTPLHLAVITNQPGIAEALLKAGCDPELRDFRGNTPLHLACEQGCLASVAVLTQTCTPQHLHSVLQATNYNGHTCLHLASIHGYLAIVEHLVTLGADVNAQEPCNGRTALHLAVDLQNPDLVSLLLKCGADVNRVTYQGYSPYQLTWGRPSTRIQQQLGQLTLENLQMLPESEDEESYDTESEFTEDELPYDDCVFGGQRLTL
The data set can be described thus: Inhibition of LPS-induced IkappaBalpha phosphorylation in mouse RAW264.7 cells at 5 to 20 uM preincubated for 3 hrs followed by LPS addition and measured after 24 hrs by Western blot analysis. The data set is classed as cell-based. Put shortly:
as §2

Data set [8] has as its system RAW264.7. The data set can be described thus: Inhibition of LPS-induced IkappaBalpha expression in mouse RAW264.7 cells at 5 to 20 uM preincubated for 3 hrs followed by LPS addition and measured after 24 hrs by Western blot analysis. In kind it is functional, cell-based. Put shortly:
as §2

In data set [9] the test system is RAW264.7. Kind of data set: Inhibition of LPS-induced NFkappaB expression in mouse RAW264.7 cells at 5 to 20 uM preincubated for 3 hrs followed by LPS addition and measured after 24 hrs by Western blot analysis. In kind it is functional, cell-based. The procedure, abridged:
as §2

In data set [10] the target is Transcription factor p65 (Mus musculus) (UniProt Q04207). Kind of data set: Inhibition of LPS-induced NFkappaB p65 nuclear translocation in mouse RAW264.7 cells at 10 uM preincubated for 2 hrs followed by LPS-stimulation and measured after 12 hrs by DAPI staining based immunofluorescence microscopic analysis. In kind it is cell-based. The procedure, abridged:
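Cells grown in glass chambers were pretreated with DMSO or compound for 2 h, then given LPS 1 µg/mL for 12 h. They were fixed in 4% paraformaldehyde for 15 min, permeabilized with 0.25% Triton X-100, and labelled with p65 antibody plus AlexaFluor488 secondary. Nuclei were stained with DAPI at 37 °C for 30 min in the dark, and cells were imaged by fluorescence microscopy.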

Chain of Transcription factor p65 (Mus musculus) (Q04207 whole entry): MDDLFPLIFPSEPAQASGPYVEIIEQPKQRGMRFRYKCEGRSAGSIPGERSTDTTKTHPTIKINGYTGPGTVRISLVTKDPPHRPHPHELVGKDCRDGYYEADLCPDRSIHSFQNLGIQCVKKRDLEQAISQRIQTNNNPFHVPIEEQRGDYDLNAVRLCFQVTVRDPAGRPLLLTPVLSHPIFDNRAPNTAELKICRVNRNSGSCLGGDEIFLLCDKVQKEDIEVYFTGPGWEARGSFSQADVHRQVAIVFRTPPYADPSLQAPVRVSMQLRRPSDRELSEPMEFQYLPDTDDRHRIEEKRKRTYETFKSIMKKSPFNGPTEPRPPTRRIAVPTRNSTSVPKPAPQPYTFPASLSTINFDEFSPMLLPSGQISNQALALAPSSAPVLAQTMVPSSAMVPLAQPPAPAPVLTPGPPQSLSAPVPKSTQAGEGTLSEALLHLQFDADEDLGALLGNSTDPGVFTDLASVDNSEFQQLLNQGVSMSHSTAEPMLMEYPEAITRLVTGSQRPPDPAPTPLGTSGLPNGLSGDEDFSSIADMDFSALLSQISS

`C=C1CCC2[C@](C)(CO)[C@H](O)CC[C@@]2(C)[C@@H]1CCn1cncn1` (stereo partly drawn): the pIC50 with RAW264.7 [1] was less than 4.00.

As for `C=C1CCC2[C@](C)(CO)[C@H](O)CC[C@@]2(C)[C@@H]1CCOC(=O)c1ccccc1` (stereo partly drawn), in the data set with RAW264.7 [1], the pIC50 is less than 4.00.

With `C=C1CCC2[C@](C)(CO)[C@H](O)CC[C@@]2(C)[C@@H]1CCOC(=O)c1ccc([N+](=O)[O-])cc1` (stereo partly drawn), in the data set on RAW264.7 [1], the pIC50 was 4.43.

With `C=C1CCC2[C@](C)(CO)[C@H](O)CC[C@@]2(C)[C@@H]1CCOC(=O)c1cccnc1` (stereo partly drawn), in the data set with RAW264.7 [1], the pIC50 is less than 4.30.

`C=C1CCC2[C@](C)(CO)[C@H](O)CC[C@@]2(C)[C@@H]1CCOc1ccc(-c2cc(=O)c3cc(C)ccc3o2)cc1` (stereo partly drawn): in the data set with RAW264.7 [1], the pIC50 was less than 4.00.

Turning to `C=C1CCC2[C@](C)(CO)[C@H](O)CC[C@@]2(C)[C@@H]1CCOc1ccc2oc(-c3ccccc3)cc(=O)c2c1` (stereo partly drawn), the pIC50 in the data set with RAW264.7 [1] was less than 4.00.

On to `C=C1CCC2[C@](C)(CO)[C@H](O)CC[C@@]2(C)[C@@H]1CCOc1ccc(Br)cc1` (stereo partly drawn), for which the pIC50 in the data set with RAW264.7 [1] is 4.40.

`C=C1CCC2[C@](C)(CO)[C@H](O)CC[C@@]2(C)[C@@H]1CCOc1ccc(C(C)(C)C)cc1` (stereo partly drawn): the pIC50 with RAW264.7 [1] was 4.45.

For `C=C1CCC2[C@](C)(CO)[C@H](O)CC[C@@]2(C)[C@@H]1CCn1c(N)nccc1=O` (stereo partly drawn), in the data set with RAW264.7 [1], the pIC50 was less than 4.00.

With `C=C1CC[C@@H]2[C@](C)(CO)[C@H](O)CC[C@@]2(C)[C@@H]1C/C=C1/C(=O)OC[C@H]1O` [ANDROGRAPHOLIDE], the pIC50 with RAW264.7 [1] was 5.06.

As to `C=C1CCC2[C@](C)(CO)[C@H](O)CC[C@@]2(C)[C@@H]1CCn1ccnc1` (stereo partly drawn), the pIC50 with RAW264.7 [1] was less than 4.30.

`C=C1CCC2[C@](C)(CO)[C@H](O)CC[C@@]2(C)[C@@H]1CCOc1ccc([N+](=O)[O-])cc1` (stereo partly drawn): the pIC50 with RAW264.7 [1] was 5.47. The Activity result with RAW264.7 [2] is reported as “Non-Toxic”. Besides, the inhibition result with RAW264.7 [3] and in the data set with RAW264.7 [4] was “Dose-dependent effect” in each case. Besides, in the data set on RAW264.7 [5], the “inhibition (INH)” value is given as 100%. Also, the inhibition result (in the data set on RAW264.7 [6]; in [7]; in the data set with RAW264.7 [8]; with RAW264.7 [9]; in data set [10]) was “Active” each time.

As for `C=C1CCC2[C@](C)(CO)[C@H](O)CC[C@@]2(C)[C@@H]1CCn1ccc(=O)[nH]c1=O` (stereo partly drawn), the pIC50 in the data set on RAW264.7 [1] is less than 4.00.

For `C=C1CCC2[C@](C)(CO)[C@H](O)CC[C@@]2(C)[C@@H]1CCOc1cccc2ccccc12` (stereo partly drawn), the pIC50 with RAW264.7 [1] is 4.35.

Regarding `C=C1CCC2[C@](C)(CO)[C@H](O)CC[C@@]2(C)[C@@H]1CCn1cnc2c(N)ncnc21` (stereo partly drawn), the pIC50 in the data set on RAW264.7 [1] was less than 4.00.

Regarding `C=C1CCC2[C@](C)(CO)[C@H](O)CC[C@@]2(C)[C@@H]1CCOC(=O)c1ccccc1[N+](=O)[O-]` (stereo partly drawn), in the data set with RAW264.7 [1], the pIC50 is 4.45.

As for `C=C1CCC2[C@](C)(CO)[C@H](O)CC[C@@]2(C)[C@@H]1CCOc1ccc2ccc(=O)oc2c1` (stereo partly drawn), in the data set on RAW264.7 [1], the pIC50 was less than 4.30.

With `C=C1CCC2[C@](C)(CO)[C@H](O)CC[C@@]2(C)[C@@H]1CCOc1ccc(Oc2ccccc2)cc1` (stereo partly drawn), the pIC50 in the data set on RAW264.7 [1] is 4.89.

With `C=C1CCC2[C@](C)(CO)[C@H](O)CC[C@@]2(C)[C@@H]1CCOc1ccccc1O` (stereo partly drawn), the pIC50 in the data set on RAW264.7 [1] is 4.32.
